Results published in ChEMBL document CHEMBL5247630, “Rational design of the zonulin inhibitor AT1001 derivatives as potential anti SARS-CoV-2” (Eur J Med Chem, 2022).
Non-standard residues stand in square brackets, D forms with d. Residues, ends and D or L forms follow the SMILES beside them. *: point of attachment. Tic = O=C(O)[C@@H]1Cc2ccccc2CN1; Boc = CC(C)(C)OC(=O)*

Tests used:
Human betaherpesvirus 5 [1] = experiment: Antiviral activity against HCMV AD-169 infected in HELF cells assessed as reduction in viral replication; format: functional, organism-based; conditions: Human betaherpesvirus 5, AD-169, HELF
Human betaherpesvirus 5 [2] = experiment: Antiviral activity against HCMV Davis infected in HELF cells assessed as reduction in viral replication; format: functional, organism-based; conditions: Human betaherpesvirus 5, Davis
[3] = biological target: T1, Replicase polyprotein 1ab (Severe acute respiratory syndrome coronavirus 2, UniProt P0DTD1); experiment: Inhibition of C-terminal His6-tagged recombinant SARS-CoV-2 MPro transfected in Escherichia coli BL21 (DE3) using Dabcyl-KTSAVLQSGFRKM-E(Edans)-NH2 as substrate preincubated for 15 mins followed by substrate addition measured after 30 mins by FRET assay
How it was run: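 Recombinant Mpro (20 nM final) was preincubated 15 min at room temperature with compound.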

[4] = biological target: T1, Replicase polyprotein 1ab; experiment: Binding affinity to C-terminal His6-tagged recombinant SARS-CoV-2 MPro transfected in Escherichia coli BL21 (DE3) assessed as dissociation constant by Cheng-Prusoff equation analysis
[5] = Stability of compound in PBS buffer at pH 7 at 25 to […] degreeC measured for 3 to 24 hrs by HPLC analysis; format: physicochemical; conditions: time 3-24 hrs
How it was run: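 Peptide at 0.3 mg/mL was held in PBS pH 7.0 at 25 °C and 37 °C for 24 h. The peptide peak area was followed by RP-HPLC on C18 with detection at 220 nm, sampled at 3, 6, 8 and 24 h.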

SARS-CoV-2 [6] = experiment: Antiviral activity against SARS-CoV-2 UC-1074 infected in African green monkey Vero cells assessed as reduction in virus-induced cytopathic effect incubated for 5 days by microscopic analysis; format: functional, organism-based; conditions: Severe acute respiratory syndrome coronavirus 2, UC-1074, Vero, 120 h
SARS-CoV-2 [7] = experiment: Antiviral activity against SARS-CoV-2 RG2674 infected in African green monkey Vero cells assessed as reduction in virus-induced cytopathic effect incubated for 5 days by microscopic analysis; format: functional, organism-based; conditions: Severe acute respiratory syndrome coronavirus 2, RG2674, Vero, 120 h
SARS-CoV-2 [8] = experiment: Antiviral activity against SARS-CoV-2 NVDBB-2220 infected in African green monkey Vero cells assessed as reduction in virus-induced cytopathic effect incubated for 5 days by microscopic analysis; format: functional, organism-based; conditions: Severe acute respiratory syndrome coronavirus 2, NVDBB-2220, Vero, 120 h
[9] = Cytotoxicity against African green monkey Vero cells assessed as change in cell morphology by microscopic analysis; format: toxicity, cell-based; conditions: chlorocebus sabaeus
How it was run: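 Vero CCL81 cells were run in parallel with the antiviral assay in DMEM 2% FCS for 5 days at 37 °C. The value is the minimum concentration causing a microscopically detectable change in cell morphology.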

Vero = experiment: Cytotoxicity against African green monkey Vero cells assessed as reduction in cell growth by Coulter counter analysis; format: toxicity, cell-based; conditions: chlorocebus sabaeus
How it was run: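 Mock-infected Vero CCL81 cultures were treated with the compound dilution series in DMEM 2% FCS for 5 days at 37 °C.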

[10] = biological target: T1, Replicase polyprotein 1ab; experiment: Binding affinity to C-terminal His6-tagged recombinant SARS-CoV-2 MPro expressed in Escherichia coli BL21 (DE3) assessed as dissociation constant by ITC assay
How it was run: (§1)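 E. coli BL21(DE3) Mpro, made untagged by 3C cleavage and SEC, was dialysed into 25 mM Tris-HCl pH 7.6, 20 mM NaCl, 1 mM TCEP. 20–25 µM protein in the cell was titrated with 160–250 µM compound at 28 °C, 0.5% DMSO on both sides, 2.5 µL injections every 180 s. One-site fit with stoichiometry fixed at 1 gave ΔH, ΔS and KD.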

[11] = biological target: Replicase polyprotein 1ab (Severe acute respiratory syndrome coronavirus 2) (UniProt P0DTD1); experiment: Binding affinity to C-terminal His6-tagged recombinant SARS-CoV-2 MPro expressed in Escherichia coli BL21 (DE3) assessed as change in gibbs free energy by ITC assay
[12] = biological target: Replicase polyprotein 1ab (Severe acute respiratory syndrome coronavirus 2) (UniProt P0DTD1); experiment: Binding affinity to C-terminal His6-tagged recombinant SARS-CoV-2 MPro expressed in Escherichia coli BL21 (DE3) assessed as change in enthalpy by ITC assay; how it was run: as §1
[13] = biological target: Replicase polyprotein 1ab (Severe acute respiratory syndrome coronavirus 2) (UniProt P0DTD1); experiment: Binding affinity to C-terminal His6-tagged recombinant SARS-CoV-2 MPro expressed in Escherichia coli BL21 (DE3) assessed as change in entropy by ITC assay; how it was run: as §1
Human alphaherpesvirus 3 [14] = experiment: Antiviral activity against thymidine kinase positive VZV OKA infected in HELF cells assessed as reduction in viral replication; format: functional, organism-based; conditions: Human alphaherpesvirus 3, OKA
Human alphaherpesvirus 3 [15] = experiment: Antiviral activity against thymidine kinase deficient VZV 07-1 infected in HELF cells assessed as reduction in viral replication; format: functional, organism-based; conditions: Human alphaherpesvirus 3, 07-1, HELF
[16] = Cytotoxicity against HELF cells assessed as change in cell morphology; format: toxicity, cell-based; conditions: human

Row | SMILES | EC50 (Human betaherpesvirus 5 [1]) [µM] | EC50 (Human betaherpesvirus 5 [2]) [µM] | IC50 [3] [µM] | Kd [4] [µM] | Stability [5] | EC50 (SARS-CoV-2 [6]) [µM] | EC50 (SARS-CoV-2 [7]) [µM] | EC50 (SARS-CoV-2 [8]) [µM] | MCC [9] [µM] | CC50 (Vero) [µM] | Kd [10] [µM] | deltaG [11] [kcal/mol] | deltaH [12] [kcal/mol] | -TdeltaS [13] [kcal/mol] | EC50 (Human alphaherpesvirus 3 [14]) [µM] | EC50 (Human alphaherpesvirus 3 [15]) [µM] | MCC [16] [µM]
1 | Nc1ccn(C[C@@H](CO)OCP(=O)(O)O)c(=O)n1 [CIDOFOVIR] | 1.08 | 0.25 |  |  |  |  |  |  |  |  |  |  |  |  |  |  | 
2 | CC(=O)NCC(=O)N[C@@H](Cc1ccc(O)cc1)C(=O)N[C@H](C=O)Cc1c[nH]cn1 (Ac-Gly-Tyr-His-aldehyde) |  |  | 198 | 98.9 |  |  |  |  |  |  |  |  |  |  |  |  | 
3 | CC(=O)NCC(=O)N[C@@H](Cc1c[nH]cn1)C(=O)N[C@H](C=O)Cc1ccc(O)cc1 (Ac-Gly-His-Tyr-aldehyde) |  |  | > 425 | > 213 |  |  |  |  |  |  |  |  |  |  |  |  | 
4 | CC(=O)NCC(=O)N[C@@H](Cc1ccccc1)C(=O)N[C@H](C=O)Cc1c[nH]cn1 (Ac-Gly-Phe-His-aldehyde) | > 20 | > 100 | 2.51 | 1.26 | Stable | 66.1 | > 100 | 40.3 | ≥ 100 | > 100 | 0.64 | -8.53 | -12.7 | 4.16 | > 100 | > 100 | > 100
5 | CC(C)(C)OC(=O)NCC(=O)N[C@@H](Cc1ccccc1)C(=O)N[C@H](C=O)Cc1c[nH]cn1 (Boc-Gly-Phe-His-aldehyde) | > 20 | > 100 | 6.49 | 3.26 |  | 50.2 | 84.9 | 43.3 | ≥ 100 | > 100 | 0.442 | -8.77 | -14.5 | 5.78 | > 100 | > 100 | > 100
6 | O=C[C@H](Cc1c[nH]cn1)NC(=O)[C@H](Cc1c[nH]cn1)NC(=O)[C@@H]1Cc2ccccc2CN1 (H-[Tic]-His-His-aldehyde) |  |  | 37.8 | 18.9 |  |  |  |  |  |  |  |  |  |  |  |  | 
7 | CC(=O)NCC(=O)N[C@@H](Cc1c[nH]cn1)C(=O)N[C@H](C=O)Cc1c[nH]cn1 (Ac-Gly-His-His-aldehyde) |  |  | > 213 | > 107 |  |  |  |  |  |  |  |  |  |  |  |  | 
